Data taken from ChEMBL document CHEMBL2440013, “New quaternary ammonium camphor derivatives and their antiviral activity, genotoxic effects and cytotoxicity” (Bioorg Med Chem, 2013).
Structures can show the parent of a compound that is named as a salt.

Assays:
[1] = Toxicity in Escherichia coli BL21(DE3) expressing pET36b-gfp assessed as inhibition of IPTG-induced reporter protein GFP synthesis at 150 uM after 1.5 hrs by fluorophotometry relative to control; conditions: Escherichia coli BL21(DE3) cells expressing pET36b-gfp, read-out: Activity
Procedure, shortened: (§1)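 E. coli BL21(DE3) carrying the IPTG-inducible gfp plasmid was grown in LB at 37 °C with shaking to D600 0.4–0.5, then treated with compound for 1.5 h. OD600 and GFP emission 500–600 nm (excitation 491 nm) were read. Control cells were untreated, with 1 mM IPTG (final) added after 1.5 h. Fluorescence decreases of 20% and 50% versus control were counted as toxic and extremely toxic.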

[2] = tested on: Escherichia coli; test: Induction of mutagenicity in Escherichia coli BL21(DE3) expressing pRAC-gfp assessed as modulation of reporter protein GFP synthesis at 150 uM incubated for 1.5 hrs followed by plasmid maturation measured after 1.5 hrs by fluorophotometry relative to control; assay type: toxicity
[3] = Selectivity index, ratio of CTD50 for MDCK cells to EC50 for Influenza A virus California/07/09(H1N1) pdm09 infected in MDCK cells; assay type: toxicity, cell-based; conditions: dog, read-out: Selectivity Index
Procedure, shortened: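 CTD50 came from MDCK cells given twofold dilutions (1000–4 µg/ml) in MEM for 48 h at 37 °C, 5% CO2. CTD50 was the concentration halving OD versus control. SI is CTD50 divided by EC50 from the haemagglutination-based antiviral assay.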

[4] = Antiviral activity against Influenza virus A/California/07/09 (H1N1)pdm09 infected in MDCK cells assessed as inhibition of viral replication incubated for 1 hr prior to viral infection measured after 48 hrs by hemagglutination reaction; assay type: functional, cell-based, Influenza A virus (A/California/07/2009(H1N1))
Procedure, shortened: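 MDCK monolayers in MEM were pre-incubated with compound for 1 h at 37 °C before infection, then held 48 h at 37 °C in 5% CO2. Virus yield was read by haemagglutination: equal volumes of supernatant and 1% chicken erythrocytes, 60 min at room temperature. Triplicates were run. EC50 was the concentration that halved virus production (0.3 log10 EID50 titre drop).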

[5] = Cytotoxicity against MDCK cells after 48 hrs by MTT assay; assay type: cell-based, Canis lupus familiaris; conditions: dog, read-out: CTD50
Procedure, shortened: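 MDCK cells were grown in MEM at 37 °C, 5% CO2 to a confluent monolayer. They were then exposed for 48 h to twofold dilutions (1000–4 µg/ml in MEM), washed twice with saline, and given MTT ([…] in saline) for 1 h. Formazan was dissolved in DMSO and OD read at 535 nm. Triplicates were run. CTD50 is the concentration halving OD versus control wells.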

[6] = tested on: Escherichia coli; test: Induction of mutagenicity in Escherichia coli BL21(DE3) expressing pRAC-gfp assessed as induction of reporter protein GFP synthesis at 10 ug/ml incubated for 1.5 hrs followed by plasmid maturation measured after 1.5 hrs by fluorophotometry; assay type: toxicity
Procedure, shortened: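 BL21(DE3) carried pRAC-gfp, with GFP under the Proteus mirabilis recA regulatory region. Cells were grown in LB at 37 °C with shaking to OD600 0.4–0.5, given compound, grown 1.5 h, then held 1.5 h at 4–6 °C for chromophore maturation. OD600 and GFP emission (500–600 nm, excitation 491 nm) were measured. Controls were water (negative) and nalidixic acid […] (positive). Result is % change in GFP versus control.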

[7] = Toxicity in Escherichia coli BL21(DE3) expressing pET36b-gfp assessed as inhibition of IPTG-induced reporter protein GFP synthesis at 2 uM after 1.5 hrs by fluorophotometry relative to control; conditions: Escherichia coli BL21(DE3) cells expressing pET36b-gfp, read-out: Activity; procedure, shortened: as §1
[8] = tested on: Escherichia coli; test: Induction of mutagenicity in Escherichia coli BL21(DE3) expressing pRAC-gfp assessed as modulation of reporter protein GFP synthesis at 2 uM incubated for 1.5 hrs followed by plasmid maturation measured after 1.5 hrs by fluorophotometry; assay type: toxicity
[9] = tested on: U-937; test: Cytotoxicity against human U937 cells after 72 hrs by MTT assay; assay type: functional
Procedure, shortened: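 Cells were grown in RPMI-1640 with 10% embryonic calf serum, 2 mmol/L L-glutamine, gentamicin and lincomycin. Compounds in DMSO were added, then 72 h at 37 °C, 5% CO2. Three wells per concentration, with untreated cells as control. 1% MTT for 4 h, DMSO for 15 min, OD 570 nm. CTD50 is the concentration killing 50% of cells.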

| Structure (SMILES) | selectivity ratio [3] | EC50 ([4]; Influenza A virus, pdm09, MDCK) | CC50 at 48 h [5] | also measured |
| --- | --- | --- | --- | --- |
| CC[N+](CC)(CCCCCCCCCCCC[N+](CC)(CC)CC/N=C1\C[C@H]2CC[C@]1(C)C2(C)C)CC/N=C1\C[C@H]2CC[C@]1(C)C2(C)C | 2 | 59.9 µM | 128 µM | inhibition at 1.5 h, 150 µM [1]: 89%; Activity [2]: 74% |
| CC[N+](C)(CC)CC/N=C1\C[C@H]2CC[C@]1(C)C2(C)C |  | 40.4 µM | 1890 µM |  |
| CC[N+](CC)(CCCCCCCCCC[N+](CC)(CC)CC/N=C1\C[C@H]2CC[C@]1(C)C2(C)C)CC/N=C1\C[C@H]2CC[C@]1(C)C2(C)C | 5 | 55.3 µM | 285 µM | inhibition at 1.5 h, 150 µM [1]: 78%; Activity [2]: 70% |
| NC12CC3CC(CC(C3)C1)C2 [AMANTADINE] | 4 |  | 284 µM | EC50 ([4]; mdck): 64.2 µM |
| CCn1cc(C(=O)O)c(=O)c2ccc(C)nc21 [NALIDIXIC ACID] |  |  |  | Activity [6]: 500% |
| CC[N+](CC)(CCCCCCCC[N+](CC)(CC)CC/N=C1\C[C@H]2CC[C@]1(C)C2(C)C)CC/N=C1\C[C@H]2CC[C@]1(C)C2(C)C | 42 | 13.2 µM | 552 µM | inhibition at 1.5 h, 150 µM [1]: 67%; Activity [2]: 57% |
| CC12CCC(CC1=O)C2(C)C (single isomer, unassigned; (+)) [CAMPHOR] | 2 |  | 3290 µM | inhibition at 1.5 h, 2 µM [7]: 6%; Activity [8]: 5%; EC50 ([4]; mdck): 1640 µM |
| CC(N)C12CC3CC(CC(C3)C1)C2 (stereo unspecified) [RIMANTADINE HYDROCHLORIDE] | 5 | 67 µM | 335 µM |  |
| CC(N)C1C[C@@H]2CC[C@H]1C2 (stereo partly specified) [DEITIFORIN] |  |  | 1270 µM |  |
| CCN(CC)CC/N=C1\C[C@H]2CC[C@]1(C)C2(C)C | 81 | 10 µM | 807 µM |  |
| CC[N+](CC)(CCCCC[N+](CC)(CC)CC/N=C1\C[C@H]2CC[C@]1(C)C2(C)C)CC/N=C1\C[C@H]2CC[C@]1(C)C2(C)C | 87 | 14.7 µM | 1280 µM |  |
| CC[N+](CC)(CC/N=C1\C[C@H]2CC[C@]1(C)C2(C)C)Cc1ccc(C[N+](CC)(CC)CC/N=C2\C[C@H]3CC[C@]2(C)C3(C)C)cc1 | 33 | 43.4 µM | 1450 µM |  |
| CC[N+](CC)(CCCCCCCCC[N+](CC)(CC)CC/N=C1\C[C@H]2CC[C@]1(C)C2(C)C)CC/N=C1\C[C@H]2CC[C@]1(C)C2(C)C | 82 | 6.9 µM | 578 µM | inhibition at 1.5 h, 150 µM [1]: 65%; Activity [2]: 51% |
| CC[N+](CC)(CC)CC/N=C1\C[C@H]2CC[C@]1(C)C2(C)C | 13 | 140 µM | 1780 µM |  |
| CC[N+](CC)(CCCCCC[N+](CC)(CC)CC/N=C1\C[C@H]2CC[C@]1(C)C2(C)C)CC/N=C1\C[C@H]2CC[C@]1(C)C2(C)C.[Br-].[Br-] | 21 | 81.2 µM | 1710 µM | CTD50 [9]: 82.1 µM |
